Reference: paper PMC3264876 (Pharmaceutical Research, 2011)

Assay: Nonsink release testing in MFDS
Type: physicochemical
Method in brief: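 Nanoparticle or bulk crystalline suspensions (nanoparticles at about 6 mg/mL solids, various drug loadings) diluted to 40 μgA/mL in MFDS. MFDS: 7.3 mM NaTC, 1.4 mM POPC, phosphate/NaCl, pH 6.5, 290 mOsm. Stirred at 60 rpm. Duplicate aliquots per time point spun through 100-kDa MWCO filters, 12,000 rpm, 5 min. Free drug is dissolved plus micellar; split estimated from micelle partition coefficient and micelle volume fraction.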

For `Cc1ccc(-c2cc(C(F)(F)F)nn2-c2ccc(S(N)(=O)=O)cc2)cc1` [celecoxib], the “equilibrium partition coefficient into bile-salt micelles” value (MFDS) was “approximately 1,000”, the “maximum concentration in MFDS (dissolved plus in bile-salt micelles)” value (MFDS pH 6.5, dose 40 μgA/mL) was 16 µg/mL and the “time to reach maximum concentration in MFDS” value (MFDS, 40 μgA/mL) was “at least 1 h”. The “concentration of celecoxib in bile-salt micelles” value (MFDS, equilibrium) was “about 13.5 μg/mL” and the “dissolved celecoxib concentration at equilibrium” value (MFDS, from micelle partition coefficient and 0.5% micelle volume) was “approximately 2.5 μg/mL”.
